In ChEMBL document CHEMBL1134044, “Beneficial effects of different flavonoids, on functional recovery after ischemia and reperfusion in isolated rat heart” (2001):

Columns and labels:
Format in all cases: functional, Muscle tissue
[1] = species: Rattus norvegicus; test: Effect of compound on Glutathione peroxidase measured as disappearance of NADPH in isolated rat heart muscle subjected to global ischemia
Method in brief: (§1)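 Isolated rat hearts: 10 min initial perfusion, then 15 min recirculating Krebs with drug (diluted from 10⁻² M DMSO stock; final DMSO 0.01% v/v, matched in controls), 30 min global ischemia, then 30 min reperfusion with the same regime. Hearts were homogenized and frozen in liquid nitrogen. Enzymes were assayed in the centrifuged supernatant, normalized […]; mean ± S.D.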

[2] = species: Rattus norvegicus; test: Effect of compound on catalase measured as disappearance of H2O2 in isolated rat heart muscle subjected to global ischemia; method in brief: as §1
[3] = species: Rattus norvegicus; test: Superoxide dismutase activity measured as inhibition of Cytochrome C reduction by 50% in isolated rat heart muscle subjected to global ischemia; method in brief: as §1

Row | SMILES | Activity [1] | Activity [2] | Activity [3]
1 | Oc1ncnc2[nH]ncc12 [ALLOPURINOL] | 1912 U (mg of protein)-1 | 21 U (mg of protein)-1 | 9800 U (mg of protein)-1
2 | Cc1cc(C(C)(C)C)c(O)c(C(C)(C)C)c1 [BUTYLATED HYDROXYTOLUENE] | 1803 U (mg of protein)-1 | 20 U (mg of protein)-1 | 9636 U (mg of protein)-1
3 | CC(C)(C)c1cc(/C=C/C(=O)c2ccc(O)cc2O)cc(C(C)(C)C)c1O | 1879 U (mg of protein)-1 | 20 U (mg of protein)-1 | 8740 U (mg of protein)-1
4 | CC(C)(C)c1cc(/C=C2\C(=O)c3ccc(O)cc3OC2c2cc(C(C)(C)C)c(O)c(C(C)(C)C)c2)cc(C(C)(C)C)c1O (stereo not drawn) | 1906 U (mg of protein)-1 | 21 U (mg of protein)-1 | 8935 U (mg of protein)-1
5 | CC(C)(C)c1cc(-c2cc(=O)c3ccc(O)cc3o2)cc(C(C)(C)C)c1O | 1982 U (mg of protein)-1 | 21 U (mg of protein)-1 | 8433 U (mg of protein)-1
6 | C[C@@H]1O[C@@H](OC[C@H]2O[C@@H](Oc3c(-c4ccc(O)c(O)c4)oc4cc(O)cc(O)c4c3=O)[C@H](O)[C@@H](O)[C@@H]2O)[C@H](O)[C@H](O)[C@H]1O [RUTIN] | 1829 U (mg of protein)-1 | 21 U (mg of protein)-1 | 9077 U (mg of protein)-1
